AP complement: alternative complement pathway inhibitors, primary screen, biochemical, ELISA, human serum, orthogonally pooled compounds; actives 0.08% (n = 62,000); LPS-coated ELISA, C3 deposition; tested in compound mixtures; inhibition, % at 5 µM; AID 1235, 2008;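 active = inhibition above 30% in each of the two pooled mixtures holding the compound, so the lower value exceeds 30%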;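 also: 0% = serum in Mg-EGTA without compound and 100% = EDTA serum blank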
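Test system – human serum alternative complement pathway, C3 deposition on LPS-coated wells · Buffer or medium – diluted human serum in Mg2+-EGTA GVB++ · Compound dosing – 5 µM each compound, pools of ten, 50 µM per pool · Schedule – 1 h serum-compound exposure at 37 °C · Measured by – Anti-C3 ELISA, OD 450 nm · Read-out basis – percent inhibition of C3 deposition onto LPS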
PLAP activator: PLAP enzyme activators, biochemical, luminescence, HTS. Alkaline phosphatase, placental type (Homo sapiens), P05187. purified PLAP enzyme, luminescent substrate read-out; hits give high values. activation fold at 20 µM. actives 1.2% (n = 96,000); in the data active = activation fold above about 2
tolC growth inh: growth inhibitors of E. coli tolC mutant, primary screen, strain BW25113 ΔtolC::kan, 384-well; OD615; growth inhibition, % at 10 µM (by protocol); actives 2.2% (n = 65,000);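 active = growth inhibition at or above a cutoff equal to the mean over every tested compound plus 3 SD, cut at about 60% in these data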;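 also: growth measured after 20 h incubation at 37 °C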
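Test system: E. coli BW25113 ΔtolC::kan bacteria | Medium: Kanamycin-containing LB broth (50 µg/mL) | Dosing: One dose of 10 µM final | Times: 20 h incubation with compound, 37 °C | Detection: Optical density read at 615 nm | Read-out basis: Percent growth inhibition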
HePTP inhibitor: inhibitors of human HePTP phosphatase, primary screen, biochemical, absorbance, leukemia target. Tyrosine-protein phosphatase non-receptor type 7 (Homo sapiens), P35236. recombinant HePTP phosphatase activity, OD absorbance. inhibition, % at 20 µM. actives 0.64% (n = 110,000); in the data active = inhibition above about 50%;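 also: plate controls were vehicle for no effect and reference inhibitor for full effect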
Target sequence (P35236 whole entry, looked up): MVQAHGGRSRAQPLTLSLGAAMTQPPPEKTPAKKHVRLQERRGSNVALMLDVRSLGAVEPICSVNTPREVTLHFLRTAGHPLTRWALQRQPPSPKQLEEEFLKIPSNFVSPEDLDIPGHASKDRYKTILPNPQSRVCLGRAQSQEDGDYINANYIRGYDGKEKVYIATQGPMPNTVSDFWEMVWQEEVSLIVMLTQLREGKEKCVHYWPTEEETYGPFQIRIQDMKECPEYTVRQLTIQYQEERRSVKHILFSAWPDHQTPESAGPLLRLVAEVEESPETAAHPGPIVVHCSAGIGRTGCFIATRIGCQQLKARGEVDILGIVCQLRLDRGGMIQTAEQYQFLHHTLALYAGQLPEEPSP
Ecoli WT expand: growth inhibitors of wild-type E. coli, primary screen, strain BW25113, expanded library, OD600 | OD600 absorbance | actives 0.15% (n = 98,000) | growth inhibition, % at 100 µM;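 active = growth inhibition above about 50% at one test dose, limit read from the data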;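 also: growth measured after 20 h incubation at 37 °C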
* = called active by the depositor; / = no result shown. Hits are enriched below; roughly 2.3% of the tested compounds scored in any of these assays.

SMILES	AP complement	PLAP activator	tolC growth inh	HePTP inhibitor	Ecoli WT expand
O=c1c2ccccc2nc(/C=C\c2ccc(O)cc2)n1-c1ccc(O)cc1	/	/	/	7	/
O=C1NC(=S)N(c2cccc(Cl)c2)C(=O)/C1=C/c1ccc(Cl)cc1	/	/	/	13	/
Cc1cc(OCC(N)=O)c2c3c(c(=O)oc2c1)CCC3	/	/	/	3	/
COCCNC(=O)c1c(N)n(Cc2ccco2)c2nc3ccccc3nc12	/	1.4	/	/	-25
CN(C)C1(c2nnnn2CCOC(=O)Nc2ccc(Cl)cc2)CCCCC1	-6	0.9	100*	-13	-5
O=[N+]([O-])c1ccc(CN2CCN(Cc3cccc(Br)c3)CC2)cc1	/	/	/	3	/
O=C(c1ccccc1)c1cc(Cl)ccc1NC(=O)c1nc[nH]c1C(=O)N1CCCCC1	/	/	/	0	/
CCC(=NCCCN(CC)CC)c1c(O)n(-c2ccccc2)c(=O)[nH]c1=O	36*	1.3	-28	1	3
COc1ccc(CCNC(=O)c2c(N)n(CCN3CCOCC3)c3nc4ccccc4nc23)cc1	-5	1.6	50	-9	-9
COc1cc(OC)cc(C(=O)Nc2ccc([N+](=O)[O-])cc2C(=O)c2ccccc2)c1	/	/	/	11	/
CCCCCn1c(=O)c(C(=O)Nc2nc(C)cs2)c(O)c2ccccc21	/	/	/	-5	/
Cc1ccc(CN2C(=O)NC(=O)C3(Cc4c(nc5ccccn5c4=O)N4CCCCCC43)C2=O)cc1 (configuration not stated)	16	1.3	74*	7	-8
COc1ccccc1OCCn1cc(C=C2C(=O)NC(=O)NC2=O)c2ccccc21	/	/	/	26	/
CCOc1cc(C)cc2oc(=O)c3c(c12)CCC3	/	/	/	104*	/
CC(C)CCNC(=O)c1c(N)n(CC2CCCO2)c2nc3ccccc3nc12 (configuration not stated)	11	2.1*	/	8	-10
Cc1cccc(C(=O)Nc2ccc(Cl)cc2C(=O)c2ccccc2)c1	/	1.3	/	6	-1
CN1C(=O)NC(=O)/C(=C\c2ccc([N+](=O)[O-])o2)C1=O	/	/	/	97*	/
COCCOC(=O)C1CN1C(Cc1ccccc1)C(=O)OC (configuration not stated)	/	/	/	-6	/
O=C1NC(=O)C(=Cc2ccc(-c3ccccc3C(=O)O)o2)C(=O)N1	/	/	/	14	/
CCCCn1c(N)c(C(=O)NCCN2CCOCC2)c2nc3ccccc3nc21	0	2.3*	12	0	10
O=C(COc1ccccc1)N1CCN(Cc2c[nH]c3ccccc23)CC1	10	1.3	5	3	5
CCC(C)NC(=O)c1c(N)n(CC2CCCO2)c2nc3ccccc3nc12 (configuration not stated)	6	2*	4	4	-16
CN1C(=O)NC(=O)/C(=C/c2ccc(I)o2)C1=O	/	/	/	-4	/
Cn1c(O)c(/C=C2/C=CC=N2)c(=O)n(-c2ccccc2)c1=S	/	/	/	101*	/
O=C1NC(=S)N(c2cccc(Br)c2)C(=O)/C1=C/c1ccco1	/	/	/	102*	/
SMILES	AP complement	PLAP activator	tolC growth inh	HePTP inhibitor	Ecoli WT expand
N=C(N)c1c(O)n(C2CCCCC2)c(=O)n(C2CCCCC2)c1=O	7	1	99*	-20	-4
CCN(CC)CCNCC(=O)Nc1ccc(Cl)cc1C(=O)c1ccccc1	/	2.6*	/	/	-2
Cn1cccc1/C=C1/C(=O)NC(=S)N(c2ccc(Cl)cc2)C1=O	/	/	/	100*	/
CN1CCN(c2ccc([N+](=O)[O-])c(Br)c2F)CC1	/	/	/	3	/
CCCCn1c(O)c(C(CC)=NCCc2ccccc2)c(=O)[nH]c1=O	19	1.1	99*	3	-8
COCCCn1c(N)c(C(=O)OC(C)COC)c2nc3ccccc3nc21 (configuration not stated)	6	1.7	-7	7	-1
CC(C)(C)OC(=O)c1c(N)n(Cc2ccco2)c2nc3ccccc3nc12	-8	2.1*	10	/	1
CN(C)c1ccc(/C=C/c2nc3ccc(I)cc3c(=O)n2-c2ccccc2)cc1	/	/	/	2	/
O=[N+]([O-])/N=C1\NCN(c2ccc(Cl)cc2)CN1c1ccccc1	/	/	/	2	/
COc1ccc(CN2CCN(Cc3ccc(SC)cc3)CC2)cc1	/	/	/	72*	/
CCN(CC)CCCN=C(C)c1c(O)n(-c2ccccc2)c(=O)[nH]c1=O	-19	1.1	2	-8	2
O=C(Cc1ccccc1)N1CCN(Cc2c[nH]c3ccccc23)CC1	42*	1.7	-21	2	15
CCC(=NCc1ccc2c(c1)OCO2)c1c(O)n(C2CCCCC2)c(=O)[nH]c1=O	21	1.3	75*	11	-6
CCN1CC2([N+](=O)[O-])CC=C(Br)C([N+](=O)[O-])(C1)C2 (configuration not stated)	/	/	/	-3	/
CCOc1ccc(N2C(=O)/C(=C/c3ccco3)C(=O)NC2=S)cc1	/	/	/	102*	/
Cc1cc(C=C2C(=O)NC(=O)NC2=O)c(C)n1-c1ccc(Br)cc1	/	/	/	6	/
CCC(=NCCO)c1c(O)n(C2CCCCC2)c(=O)[nH]c1=O	0	1	-14	8	-2
Fc1ccc(CCNCc2ccc(Cl)c(Cl)c2)cc1	/	0.9	/	/	67*
O=C1NC(=S)NC(=O)C1=Cc1ccc(-c2ccc(S(=O)(=O)Nc3nccs3)cc2)o1	/	/	/	100*	/
CCC(C)NC(=O)c1c(N)n(CCCOC)c2nc3ccccc3nc12 (configuration not stated)	5	2*	29	5	-2
Nc1c(C(=O)NCCc2ccccc2)c2nc3ccccc3nc2n1CCN1CCOCC1	0	1.7	90*	5	-23

Assay outcomes (PubChem BioAssay)
